According to ChEMBL document CHEMBL5712898, “H3K27me1 is essential for MMP-9-dependent H3N-terminal tail proteolysis during osteoclastogenesis” (Epigenetics Chromatin, 2018):
Activity calls are given as the source filed them. The calls are words filed in the database; no cut-off is given here.

Experiments:
[1] = test system: Osteoclast; test: Inhibition of EZH1/2 in M-CSF/RANKL-induced OCP cells (unknown origin) assessed as reduction in H3NT proteolysis at 2 uM cultured for 0, 1, 3, and 5 days with RANKL by Western blot analysis; details: Homo sapiens, time 5.0 day
[2] = test system: Osteoclast; test: Inhibition of EZH1/2 in M-CSF/RANKL-induced OCP cells (unknown origin) assessed as reduction in H3K27me2 level at 2 uM cultured for 0, 1, 3, and 5 days with RANKL by Western blot analysis; details: Homo sapiens, time 5.0 day
[3] = test system: Osteoclast; test: Inhibition of EZH1/2 in M-CSF/RANKL-induced OCP cells (unknown origin) assessed as reduction in H3K27me3 level at 2 uM cultured for 0, 1, 3, and 5 days with RANKL by Western blot analysis; details: Homo sapiens, time 5.0 day
[4] = target: Matrix metalloproteinase-9 (Homo sapiens) (UniProt P14780); test: Inhibition of MMP-9 in M-CSF/RANKL-induced OCP cells (unknown origin) assessed as reduction in Nfatc1 mRNA expression at 10 nM co-treated with BIX01294 cultured for 3 days with RANKL by RT-qPCR analysis; type: cell-based; details: Osteoclast, time 3.0 day
Sequence of Matrix metalloproteinase-9 (Homo sapiens) (P14780 whole entry): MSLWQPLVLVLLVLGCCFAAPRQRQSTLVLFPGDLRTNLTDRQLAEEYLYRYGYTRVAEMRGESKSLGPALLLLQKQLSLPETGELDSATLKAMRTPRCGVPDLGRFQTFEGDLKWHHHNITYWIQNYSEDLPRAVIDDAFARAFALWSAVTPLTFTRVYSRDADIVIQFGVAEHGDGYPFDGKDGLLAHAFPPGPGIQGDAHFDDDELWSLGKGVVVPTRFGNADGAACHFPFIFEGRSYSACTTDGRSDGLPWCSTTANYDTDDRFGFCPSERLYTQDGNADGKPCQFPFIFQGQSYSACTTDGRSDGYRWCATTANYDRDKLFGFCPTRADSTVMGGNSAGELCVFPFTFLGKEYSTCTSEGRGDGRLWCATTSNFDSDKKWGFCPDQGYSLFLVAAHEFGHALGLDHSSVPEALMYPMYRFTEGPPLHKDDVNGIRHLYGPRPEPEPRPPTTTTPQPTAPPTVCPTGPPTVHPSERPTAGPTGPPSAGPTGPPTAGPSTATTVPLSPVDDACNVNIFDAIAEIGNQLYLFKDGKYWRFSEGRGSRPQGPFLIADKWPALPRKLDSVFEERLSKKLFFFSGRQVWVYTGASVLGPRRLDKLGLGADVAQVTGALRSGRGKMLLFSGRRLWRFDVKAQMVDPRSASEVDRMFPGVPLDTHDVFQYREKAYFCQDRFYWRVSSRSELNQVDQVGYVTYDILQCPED
How it was run: (§1)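 OCP cells were induced for 3 days with 30 ng/ml M-CSF and 50 ng/ml RANKL, with BIX01294 (1.5 µM) and/or MMP-9 inhibitor I (10 nM) added to the medium. Nfatc1, Lif and Xpr1 transcripts were quantified by RT-qPCR as fold change. Data are given as mean ± SD.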

[5] = target: Matrix metalloproteinase-9 (Homo sapiens) (UniProt P14780); test: Inhibition of MMP-9 in M-CSF/RANKL-induced OCP cells (unknown origin) assessed as reduction in Lif mRNA expression at 10 nM cultured for 3 days with RANKL by RT-qPCR analysis; type: cell-based; details: Osteoclast, time 3.0 day
How it was run: as §1

[6] = target: Matrix metalloproteinase-9 (Homo sapiens) (UniProt P14780); test: Inhibition of MMP-9 in M-CSF/RANKL-induced OCP cells (unknown origin) assessed as reduction in H3NT proteolysis at 10 nM co-treated with 1.5 uM BIX01294 cultured for 0, 1, 3, and 5 days with RANKL by Western blot analysis; type: cell-based; details: Osteoclast, time 5.0 day
How it was run: (§2)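 Osteoclast precursor cells cultured with 30 ng/ml M-CSF plus 50 ng/ml RANKL for 0, 1, 3 or 5 days, with BIX01294 (1.5 µM) and/or MMP-9 inhibitor I (10 nM) in the medium. Nuclei were isolated in HEPES pH 7.4 sucrose buffer with 0.2% Triton X-100, and chromatin was extracted in EDTA/EGTA buffer. Cleaved H3 was detected as a faster-migrating band on Western blot with H3 C-terminal antibody.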

[7] = target: Matrix metalloproteinase-9 (Homo sapiens) (UniProt P14780); test: Inhibition of MMP-9 in M-CSF/RANKL-induced OCP cells (unknown origin) assessed as reduction in Xpr1 mRNA expression at 10 nM cultured for 3 days with RANKL by RT-qPCR analysis; type: cell-based; details: Osteoclast, time 3.0 day
How it was run: as §1

[8] = target: Matrix metalloproteinase-9 (Homo sapiens) (UniProt P14780); test: Inhibition of MMP-9 in M-CSF/RANKL-induced OCP cells (unknown origin) assessed as reduction in Xpr1 mRNA expression at 10 nM co-treated with BIX01294 cultured for 3 days with RANKL by RT-qPCR analysis; type: cell-based; details: Osteoclast, time 3.0 day
How it was run: as §1

[9] = target: Matrix metalloproteinase-9 (Homo sapiens) (UniProt P14780); test: Inhibition of MMP-9 in M-CSF/RANKL-induced OCP cells (unknown origin) assessed as reduction in Lif mRNA expression at 10 nM co-treated with BIX01294 cultured for 3 days with RANKL by RT-qPCR analysis; type: cell-based; details: Osteoclast, time 3.0 day
How it was run: as §1

[10] = target: Matrix metalloproteinase-9 (Homo sapiens) (UniProt P14780); test: Inhibition of MMP-9 in M-CSF/RANKL-induced OCP cells (unknown origin) assessed as reduction in accumulation of H3K27me1 in the CR region of Lif gene at 10 nM cultured for 3 days with RANKL by ChIPac-qPCR analysis; type: cell-based; details: Osteoclast, time 3.0 day
How it was run: (§3)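 Cells were 3-day RANKL-induced OCP cultures (30 ng/ml M-CSF, 50 ng/ml RANKL) with inhibitor in the medium. Chromatin was fixed with […], acetylated with 20 mM acetic anhydride, and immunoprecipitated; crosslinks were reversed overnight at 65 °C. Occupancy was measured by qPCR at the Nfatc1 promoter, the Lif coding region and the Xpr1 promoter plus coding region. Data are given as mean ± SD.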

[11] = target: Matrix metalloproteinase-9 (Homo sapiens) (UniProt P14780); test: Inhibition of MMP-9 in M-CSF/RANKL-induced OCP cells (unknown origin) assessed as reduction in Nfatc1 mRNA expression at 10 nM cultured for 3 days with RANKL by RT-qPCR analysis; type: cell-based; details: Osteoclast, time 3.0 day
How it was run: as §1

[12] = target: Matrix metalloproteinase-9 (Homo sapiens) (UniProt P14780); test: Inhibition of MMP-9 in M-CSF/RANKL-induced OCP cells (unknown origin) assessed as reduction in H3NT proteolysis at 10 nM cultured for 0, 1, 3, and 5 days with RANKL by Western blot analysis; type: cell-based; details: Osteoclast, time 5.0 day
How it was run: as §2

[13] = target: Matrix metalloproteinase-9 (Homo sapiens) (UniProt P14780); test: Inhibition of MMP-9 in M-CSF/RANKL-induced OCP cells (unknown origin) assessed as reduction in accumulation of G9a in the P and CR region of Xpr1 gene at 10 nM cultured for 3 days with RANKL by ChIPac-qPCR analysis; type: cell-based; details: Osteoclast, time 3.0 day
[14] = target: Matrix metalloproteinase-9 (Homo sapiens) (UniProt P14780); test: Inhibition of MMP-9 in M-CSF/RANKL-induced OCP cells (unknown origin) assessed as reduction in accumulation of G9a in the P region of Nfatc1 gene at 10 nM cultured for 3 days with RANKL by ChIPac-qPCR analysis; type: cell-based; details: Osteoclast, time 3.0 day
[15] = target: Matrix metalloproteinase-9 (Homo sapiens) (UniProt P14780); test: Inhibition of MMP-9 in M-CSF/RANKL-induced OCP cells (unknown origin) assessed as reduction in accumulation of H3K27me1 in the P region of Nfatc1 gene at 10 nM cultured for 3 days with RANKL by ChIPac-qPCR analysis; type: cell-based; details: Osteoclast, time 3.0 day
How it was run: as §3

[16] = target: Matrix metalloproteinase-9 (Homo sapiens) (UniProt P14780); test: Inhibition of MMP-9 in M-CSF/RANKL-induced OCP cells (unknown origin) assessed as reduction in TRAP-positive cells at 10 nM co-treated with 1.5 uM BIX01294 cultured for 0, 1, 3, and 5 days with RANKL by light microscopic analysis; type: cell-based; details: Osteoclast, time 5.0 day
How it was run: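 OCP cells were differentiated with 30 ng/ml M-CSF and 50 ng/ml RANKL, with media carrying BIX01294 (1.5 µM) and/or MMP-9 inhibitor I (10 nM). On days 0, 1, 3 and 5 cells were formaldehyde-fixed and stained for tartrate-resistant acid phosphatase with an acid phosphatase leukocyte kit. TRAP-positive cells with three or more nuclei were counted as osteoclasts under a light microscope.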

[17] = target: Matrix metalloproteinase-9 (Homo sapiens) (UniProt P14780); test: Inhibition of MMP-9 in M-CSF/RANKL-induced OCP cells (unknown origin) assessed as reduction in accumulation of G9a in the CR region of Lif gene at 10 nM cultured for 3 days with RANKL by ChIPac-qPCR analysis; type: cell-based; details: Osteoclast, time 3.0 day
[18] = target: Matrix metalloproteinase-9 (Homo sapiens) (UniProt P14780); test: Inhibition of MMP-9 in M-CSF/RANKL-induced OCP cells (unknown origin) assessed as reduction in accumulation of H3K27me1 in the P and CR region of Xpr1 gene at 10 nM cultured for 3 days with RANKL by ChIPac-qPCR analysis; type: cell-based; details: Osteoclast, time 3.0 day
How it was run: as §3

Row | inhibition [4] | inhibition [5] | inhibition [6] | inhibition [7] | inhibition [8] | inhibition [9] | inhibition [10] | inhibition [11] | inhibition [12] | inhibition [13] | inhibition [14] | inhibition [15] | inhibition [16] | inhibition [17] | inhibition [18] | SMILES | inhibition [1] | inhibition [2] | inhibition [3]
1 | – | – | – | – | – | – | – | – | – | – | – | – | – | – | – | CCCc1cc(C)[nH]c(=O)c1CNC(=O)c1cc(-c2ccc(N3CCN(C(C)C)CC3)nc2)cc2c1cnn2C(C)C | inactive | Active | Active
2 | Active | Active | Active | Active | Active | Active | inactive | Active | Active | inactive | inactive | inactive | Active | inactive | inactive | CCN(CC)Cc1cc(C)c(N(Cc2ccccc2)S(=O)(=O)c2ccc(OC)cc2)c(C(=O)NO)c1 | – | – | –
